The text below walks through data of the array DNA melting data of Ke et al. (doi:10.1101/2024.01.08.574731).

The nature of data set [1]: folding enthalpy; higher = less favourable; fluorescence melt of hairpins on a sequencing array, two-state fit. The settings on record: sodium 0.088 M. An outline of the steps:
(§1)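 In 50 mM Na-HEPES pH 8.0 containing 25 mM NaCl, hairpins from the library on a sequenced MiSeq flow cell were imaged for Cy3 fluorescence at 2.5 °C steps up to 60 °C, with Cy3 and quencher oligos annealed. After normalisation to pre-quench Cy3 and to control constructs, two-state fits with bootstrapping gave melting temperature and folding enthalpy. Four replicates were combined by inverse-variance weighting, and fitted temperatures were shifted up by 9.35 °C to match UV melts.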

A short description of data set [2]: melting temperature; fluorescence melt of hairpins on a sequencing array, two-state fit, raised by 9.35 °C to match UV melts. To be noted: sodium 0.088 M. Put shortly:
as §1

As to GTTCAAGGAAACTTAAAC (((.(((....))).))), the folding enthalpy in data set [1] is -10.5 kcal/mol. Also, the Tm in data set [2] is 29 °C.
On the same counts, the results for GTTCACCGAAAGGTAAAC (((.(((....))).))) are -20.4 kcal/mol and 40.5 °C.
Taken in the same sequence, the figures for GTTCACGAAAGTGAAAC ((((((....))).))) were -16.3 kcal/mol and 46.1 °C.
Take GTTCACGAAAGTGCGAAC ((((((....)))..))): the folding enthalpy in data set [1] was -10.7 kcal/mol. Besides, in data set [2], the Tm worked out at 31.6 °C.
Taken in the same sequence, the figures for GTTCACGAAAGTGGAAAC ((((((....)))..))) were -13.4 kcal/mol and 30.9 °C.
On the same counts, the results for GTTCACGAAAGTGGAAC ((((((....))).))) are -19.1 kcal/mol and 45.4 °C.
Taken in the same sequence, the figures for GTTCACGAAAGTGGTAAC ((((((....)))..))) were -12.5 kcal/mol and 25.6 °C.
For GTTCACGCGAAAGCGAAC (((..(((....)))))), in data set [1], the folding enthalpy is -10.2 kcal/mol. For the same sequence, the Tm in data set [2] came to 32.7 °C.
With GTTCAGCGAAAGCTAAC (((.(((....)))))), the folding enthalpy in data set [1] was -13.8 kcal/mol. In addition, the Tm in data set [2] was found to be 36.4 °C.
Regarding GTTCAGGGAAACCTGAGC (.(((((....))))).), the folding enthalpy in data set [1] was -22.5 kcal/mol. Moreover, the Tm in data set [2] is 46.6 °C.
For GTTCATCGAAAGATAAAC (((.(((....))).))), the folding enthalpy in data set [1] is -18.1 kcal/mol. Besides, the Tm in data set [2] was 31.5 °C.
Taken in the same sequence, the figures for GTTCATCGAAAGATTAAC (((.(((....))).))) were -34.2 kcal/mol and 32.6 °C.
Taken in the same sequence, the figures for GTTCATGGAAACATGAAC (((((((....))))))) were -49.9 kcal/mol and 58.2 °C.
On the same counts, the results for GTTCATGGAAACATGAGC (.(((((....))))).) are -23.4 kcal/mol and 43.9 °C.
On to GTTCCAGGAAACCGGAAC (((((.(....).))))), for which, in data set [1], the folding enthalpy is -45.4 kcal/mol. The Tm in data set [2] amounted to 45.6 °C.
Taken in the same sequence, the figures for GTTCCCGAAAGGGGAAAC ((((((....)))..))) were -11.8 kcal/mol and 37.2 °C.
In the case of GTTCCCGAAAGGGGAAC ((((((....))).))), in data set [1], the folding enthalpy is -20.8 kcal/mol. Besides, in data set [2], the Tm turned out to be 57.4 °C.
Taken in the same sequence, the figures for GTTCCCGAAAGGGGGAAC ((((((....)))..))) were -19.3 kcal/mol and 48.4 °C.
On the same counts, the results for GTTCCCGGAAACGGAAAC (((.(((....))).))) are -24.4 kcal/mol and 41.1 °C.
On the same counts, the results for GTTCCTCGAAAGAGAAAC (((.(((....))).))) are -20.3 kcal/mol and 38.1 °C.
As to GTTCGCGAAAGCGAGAAC ((((((....)))..))), the folding enthalpy in data set [1] was -9.97 kcal/mol. Further, the Tm in data set [2] came out at 42.3 °C.
On the same counts, the results for GTTCGCGAAAGCGTAAAC ((((((....)))..))) are -10.3 kcal/mol and 31.9 °C.
Taken in the same sequence, the figures for GTTCGCGCGAAAGCGAAC (((..(((....)))))) were -28.1 kcal/mol and 60.5 °C.
Taken in the same sequence, the figures for GTTCGCGGAAACGCAAAC (((.(((....))).))) were -20.8 kcal/mol and 43.7 °C.
For the sequence GTTCGGACGAAAGTCAAC (((..(((....)))))), the folding enthalpy in data set [1] was -9.64 kcal/mol. Further, in data set [2], the Tm amounted to 29.1 °C.
In the case of GTTCGGCGAAAGCCTAAC (((.(((....))).))), in data set [1], the folding enthalpy is -19.2 kcal/mol. Also, in data set [2], the Tm was found to be 43 °C.
On the same counts, the results for GTTCGGGGAAACCCGAAC (((((((....))))))) are -39.6 kcal/mol and 69 °C.
On the same counts, the results for GTTCGTCGAAAGACTAAC (((.(((....))).))) are -22.2 kcal/mol and 41.3 °C.
On to GTTCGTGGAAACATGAGC (.((.((....)).)).), for which, in data set [1], the folding enthalpy was -18.1 kcal/mol. Moreover, in data set [2], the Tm came to 31.6 °C.
Taken in the same sequence, the figures for GTTCGTGGAAACGTGAAC ((((..(....)..)))) were -15.3 kcal/mol and 34.8 °C.
Taken in the same sequence, the figures for GTTCTACGAAAGTATAAC (((.(((....))).))) were -24 kcal/mol and 34.5 °C.
On the same counts, the results for GTTCTAGCGAAAGCTAAC (((..(((....)))))) are -9.98 kcal/mol and 28.9 °C.
Regarding GTTCTAGGAAACTAGAAC (((((((....))))))), the folding enthalpy in data set [1] was -35 kcal/mol. Also, the Tm in data set [2] was determined as 53.1 °C.
On the same counts, the results for GTTCTCACGAAAGTGAAC (((..(((....)))))) are -10.9 kcal/mol and 31.6 °C.
On the same counts, the results for GTTCTCGAAAGAGAAAC ((((((....))).))) are -17 kcal/mol and 39.7 °C.
Taken in the same sequence, the figures for GTTCTGCGAAAGCACAAC (((.(((....))).))) were -12.6 kcal/mol and 33.3 °C.
Take GTTCTTGGAAACGAGAAC (((((.(....).))))): the folding enthalpy in data set [1] was -28.6 kcal/mol. In addition, in data set [2], the Tm is 43.6 °C.
